ChEMBL document CHEMBL1121825, “A potent, new, sedative--hypnotic agent: 5,7-dihydro-5,5,7,7-tetramethyl-3-(3-nitrophenyl)furo[3,4-e]-as-triazine 4-oxide” (J Med Chem, 1981)

Key:
Mus musculus [1] = assay: Ability to reinduce anesthesia in mice as a measure of in vivo sedative-hypnotic activity; assay type: functional
Outline: (§1)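 Male Royal Hart mice (20–25 g) were anesthetized with hexobarbital 70.0 mg/kg iv. While they were regaining the righting reflex, compound was given ip. Reinduction was scored as loss of righting reflex for 10 min. ED50 (mg/kg) is the dose reinducing anesthesia in 50% of mice, estimated by probit analysis (Miller–Tainter).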

Mus musculus [2] = assay: Tested for ability to reinduce anesthesia in mice when administered intraperitoneally as a measure of in vivo sedative-hypnotic activity; D represents Toxic; assay type: functional, organism-based; outline: as §1

CC1(C)OC(C)(C)c2nc(-c3cccc([N+](=O)[O-])c3)nnc21
ED50 (Mus musculus [1]): 68.8 mg/kg

CC1(C)Cc2nnc(-c3cccc([N+](=O)[O-])c3)[n+]([O-])c2C(C)(C)O1
ED50 (Mus musculus [1]): 500 mg/kg

CC1(C)OC(C)(C)c2nc(-c3cccnc3)nnc21
ED50 (Mus musculus [1]): 28.1 mg/kg

CC1(C)Cc2nnc(-c3ccccc3)[n+]([O-])c2C(C)(C)O1
ED50 (Mus musculus [1]): 122 mg/kg

CC1(C)OC2(CCCCC2)c2c1nnc(-c1ccccc1)[n+]2[O-]
ED50 (Mus musculus [1]): 183 mg/kg

CC1(C)OC(C)(C)c2c1nnc(-c1cccc(C(F)(F)F)c1)[n+]2[O-]
ED50 (Mus musculus [1]): 66.7 mg/kg

CC1(C)OC(C)(C)c2nc(Cc3ccccc3)nnc21
ED50 (Mus musculus [1]): 25 mg/kg

CC1(C)OC(C)(C)c2nc(-c3ccccc3)nnc21
ED50 (Mus musculus [1]): 167 mg/kg

CC1(C)C/C(=N\Nc2ccccc2[N+](=O)[O-])C(C)(C)O1
ED50 (Mus musculus [1]): 1000 mg/kg

CC1(C)OC(C)(C)c2nc(-c3cccc(C(F)(F)F)c3)nnc21
ED50 (Mus musculus [1]): 500 mg/kg

CC1(C)OC(C)(C)c2nc(-c3cnccn3)nnc21
ED50 (Mus musculus [1]): 100 mg/kg

CC1(C)NC(C)(C)c2c1nnc(-c1ccccc1)[n+]2[O-]
ED50 (Mus musculus [1]): 1000 mg/kg

Cc1ccc(-c2nnc3c([n+]2[O-])C(C)(C)OC3(C)C)cc1C
ED50 (Mus musculus [1]): 133 mg/kg

CC1(C)OC(C)(C)c2nnc(-c3ccccc3)cc21.Cl
ED50 (Mus musculus [1]): 112 mg/kg

Cc1nnc(-c2ccccn2)nc1C
ED50 (Mus musculus [2]): Toxic

CCCc1nc(-c2ccccn2)nnc1C
ED50 (Mus musculus [2]): Toxic

CCOC(=O)c1nnc(-c2ccccn2)nc1O
ED50 (Mus musculus [2]): Toxic

CC1(C)CSCC(C)(C)c2nc(-c3ccccn3)nnc21
ED50 (Mus musculus [2]): Toxic

CC1(C)OC(C)(C)c2c1nnc(-c1ccccc1)[n+]2[O-]
ED50 (Mus musculus [1]): 163 mg/kg
